bCat KO growth – primary screen for growth suppressors in beta-catenin knockout HCT116 cells (colon tumor, human); actives 1.5% (n = 140,000); HCT116 beta-catenin knockout viability, CellTiter-Glo, 60 h; stronger effect = lower value; viability, % at 10 µM; AID 818, 2007;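 active means viability at or under a set limit, the compound median less 4 SD, cut at about 6% in these data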;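 further: 0% = Hyamine 1622 control at 20 µM and 100% = untreated cell control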
H69AR growth 86K – proliferation blockers of H69AR lung cancer cells, primary screen, cell-based, human, 86K library. H69AR lung tumor viability, ATP luminescence, 72 h; stronger effect = lower value. viability, % at 10 µM. actives 6% (n = 85,000). AID 598, 2007;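 active means viability at or below 40%; inactive means viability above 40%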;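 further: multidrug resistant small cell line overexpressing MRP-1 efflux transporter; 100% = mean luminescence of untreated control wells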
HUVEC inhibit – inhibitors of HUVEC proliferation, primary screen, cell-based, 384-well; CellTiter-Glo luminescence, 72 h; stronger effect = lower value; viability, % at 10 µM (by protocol); actives 1.1% (n = 86,000);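 active means viability at or below 30%; inactive means viability above 30%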;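 further: 100% = median luminescence of DMSO-only cell control wells on each plate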
PTEN del growth – growth suppression of PTEN-null HCT116, primary screen, cell-based, CellTiter-Glo; HCT116 PTEN-null viability, 60 h; stronger effect = lower value; actives 1.2% (n = 140,000); viability, % at 10 µM;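 active means viability at or below a set limit, 4 SD under the median of all tested compounds, cut at about 3.7% in these data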;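 further: PTEN knockout HCT116 line with beta catenin targeted HCT116 as companion control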
Fibroblast inh – antiproliferative effect on LL 47 fibroblasts – human, LL 47 cells, CellTiter-Glo luminescence, primary screen. LL 47 human lung fibroblast viability, ATP luminescence; stronger effect = lower value. viability, % at 10 µM. actives 1.1% (n = 85,000);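 active means viability at or below 50% in the single dose screen; inactive means viability above 50%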;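 further: compound exposure lasted 72 h before the ATP readout; 100% = median luminescence of untreated cell-only wells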
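Test system: LL 47 human lung fibroblasts / Incubation: 72 h compound exposure at 37 °C after overnight plating / Technique: luminescent ATP detection, CellTiter-Glo / Compound dosing: 0.1% DMSO in all compound wells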
* hit, by the source's call; x = no result given. Shown is part of a subset that was picked to be rich in hits.

SMILES	bCat KO growth	H69AR growth 86K	HUVEC inhibit	PTEN del growth	Fibroblast inh
COc1ccc(-c2cc(C(F)(F)F)c(C#N)c(SCC(=O)Nc3ccccc3C#N)n2)cc1	3.2*	x	x	5	x
COc1ccccc1N1CCN(C(=O)COc2ccc(Cl)cc2Br)CC1	82	17*	68	69	97
CCOC(=O)c1[nH]c2ccccc2c1NC(=O)c1ccc2c(c1)OCO2	86	22*	81	90	78
CCc1nc(N)c(C#N)c(-c2ccc(F)cc2)c1C	95	92	100	89	105
c1ccc(N2CCN(c3nc(NCc4ccco4)c4ccccc4n3)CC2)cc1	2.4*	x	x	3.1*	x
Cc1ccc(N(C(C)C(=O)O)S(=O)(=O)c2cccnc2)cc1 (centres undefined)	102	109	105	89	103
COc1ccc(OC)c2sc(NC(=O)c3ccc(S(=O)(=O)N(C)C)cc3)nc12	88	21*	64	91	88
CCN(CCCNC(=O)c1[nH]c(C)c(C(C)=O)c1C)c1cccc(C)c1	48	64	87	47	94
COCCOc1cc(Nc2nnc(C(F)(F)F)s2)c(Cl)cc1Cl	69	13*	66	85	100
C#CCSc1nnc(-c2cccc3ccccc23)o1	x	21*	64	x	65
Cc1ccc(N(CC(O)Cn2c3ccccc3c3ccccc32)S(C)(=O)=O)cc1 (centres undefined)	65	32*	54	81	92
CCCCOc1ccccc1NC(=O)c1ccco1	96	82	94	98	99
CCC(=O)Nc1nonc1-c1nc2ccccc2n1Cc1cccc2ccccc12	13	24*	51	13	51
CN(C)CCCNC1CS(=O)(=O)CC1O (centres undefined)	100	88	94	105	98
COc1ccc(CCN2C(=O)c3[nH]nc(-c4ccccc4O)c3C2c2cccc(O)c2)cc1OC (centres undefined)	83	84	97	74	94
O=S(=O)(c1ccc(Cl)cc1)c1snnc1-c1ccccc1	2.8*	1.9*	7.5*	1.8*	6.5*
N=C1C(c2nc3ccccc3s2)=C(O)CN1Cc1ccccc1	31	17*	46	31	52
CCOC(=O)c1[nH]c2ccc(OCC)cc2c1NC(=O)CN1CCN(c2ccccn2)CC1	98	53	90	99	100
CN(C)C/C(Cl)=C(\Cl)c1ccccc1	93	12*	97	94	99
CC(/C=C/C(=O)c1ccc(C)cc1)=C\c1ccccc1	75	x	x	76	x
Cc1nc2ccccc2c(=O)n1NC(=O)c1ccc(F)cc1Cl	96	102	102	98	103
Cc1ccnc(N2CCC(C(=O)NNC(=O)c3ccccc3C)CC2)n1	95	x	x	94	x
O=C(NC(=S)Nc1ccc(Oc2ccccc2)cc1)c1ccc(Cl)cc1	78	x	x	87	x
CC1CCCCN1S(=O)(=O)c1ccc(S(=O)(=O)N2CCN(c3ccc(F)cc3)CC2)cc1 (centres undefined)	85	19*	56	90	72
COc1ccc(CCn2c(N3CCN(Cc4ccccc4)CC3)nc3c2c(=O)[nH]c(=O)n3C)cc1	99	33*	85	91	98
SMILES	bCat KO growth	H69AR growth 86K	HUVEC inhibit	PTEN del growth	Fibroblast inh
CN(C)c1ccc(/C=N/NC(=O)CCC(=O)NCc2ccccc2)cc1	96	x	x	107	x
COc1ccc2c(c1)CCc1c(C(=O)Nc3cc(C)n(Cc4ccc(Cl)cc4)n3)noc1-2	91	5.3*	52	87	60
Cc1ccc2nc(NC3=NCN(Cc4ccco4)CN3)nc(C)c2c1	x	59	87	x	79
Cc1c(S(=O)(=O)Nc2ccc3c(c2)OCCO3)c(=O)n(C)c(=O)n1C	60	86	93	69	92
CC(NC(=O)CN1CCC(C(N)=O)CC1)c1ccccc1 (centres undefined)	93	94	104	105	97
COc1cc2c(C(=O)NCc3ccc4c(c3)OCO4)cn(CC(C)C)c(=O)c2cc1OC	85	85	68	83	42*
COc1ccc(-c2cc(-c3cccs3)c(C#N)c(SCC(=O)NCc3ccccc3)n2)cc1	43	35*	66	42	94
COc1ccc(/C=C2\SC(=N)N(c3nccs3)C2=O)cc1OC	15	x	x	11	x
O=C(NCCc1cccc(Cl)c1)c1ccc(Cl)c([N+](=O)[O-])c1	85	x	x	67	x
O=C(OCC(=O)N(C1CCCCC1)C1CCCCC1)c1ccncc1	93	101	106	89	101
CCNC(=O)CC1C(=O)N(c2ccc(F)cc2)C(=O)N1CCc1ccc(OC)cc1 (centres undefined)	119	89	94	95	94
CCCSc1nc2c(cnn2-c2ccc(C)cc2)c(=O)[nH]1	70	13*	11*	53	91
N#Cc1ccccc1Cn1cc(/C=C/[N+](=O)[O-])c2ccccc21	2.1*	x	x	1.4*	x
CC(NC(=O)c1ccccc1)c1nc2ccccc2n1Cc1ccccc1F (centres undefined)	76	12*	103	66	92
COc1ccc(-c2[nH]ncc2-c2ccc(Cl)cc2)c(O)c1	89	14*	52	72	88
COc1ccc(S(=O)(=O)NC(CC(=O)NCc2ccco2)C(C)C)cc1 (centres undefined)	86	x	x	97	x
CCn1c(SCC(=O)N2CCCc3ccccc32)nnc1-c1c[nH]c2ccccc12	94	23*	95	82	108
CC(C)=N/N=C(\c1cccc([N+](=O)[O-])c1)C12CN3CN(CN(C3)C1)C2	99	x	x	105	x
COc1ccc(N2CCN(C(c3cc(OC)ccc3OC)c3nnnn3CC3CCCO3)CC2)cc1 (centres undefined)	0.9*	93	93	0.7*	97
CCN(CC)C(=O)C1CCCN(c2ccc([N+](=O)[O-])cc2/C=N/NC(=O)c2cccc(O)c2)C1 (centres undefined)	56	x	x	51	x
COc1cccc(/C=C/C(=O)NCCc2ccc3c(c2)OCCO3)c1	96	x	x	93	x
CCc1cccc(C)c1NC(=S)NCCc1c(C)[nH]c2ccc(C)cc12	3.5*	x	x	4	x
Cc1ccc(C)c(NC(=O)CSc2nnc([C@@H]3CCCN3C(=O)OC(C)(C)C)o2)c1	100	97	98	98	99
O=C(CN(Cc1ccccc1)C(=O)CSc1nnc(COc2ccccc2)o1)NC1CCCC1	70	73	94	71	97
COc1ccc(-c2nnn(CC(=O)Nc3sc4c(c3C#N)CCCC4)n2)cc1	91	6.8*	108	93	108
O=C(CC(Nc1ccc(Cl)cc1)C(=O)O)c1ccccc1 (centres undefined)	70	104	61	83	88
Cc1cc(C(=O)N2CCC(Cc3ccccc3)CC2)ccc1[N+](=O)[O-]	83	x	x	76	x
CCOC(=O)c1[nH]c(C)c(C(=O)c2ccc(C)cc2)c1C	14	29*	41	x	46*
C=CCSc1nccc(-c2nn(-c3ccc(C)cc3)ccc2=O)n1	19	21*	59	18	64
